Laboratory results published in the EternaBench riboswitch data.

System: MS2 coat protein
Assay: apparent Kd, MS2 coat protein; higher = weaker binding; RNA-MaP array; FMN 200 µM where present
Method in brief: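 Green signal from SNAP-549-labelled MS2 coat protein was normalised to red-channel RNA signal and to the median Fmax of control clusters. The protein was titrated from 0.7 or 1.5 nM, doubling to 3 µM, without and then with constant ligand, over designs transcribed by stalled E. coli RNA polymerase on Illumina sequencing-chip clusters, in 100 mM Tris-HCl pH 7.5, 80 mM KCl, 4 mM MgCl2, BSA, DTT, yeast tRNA and Tween-20. The apparent Kd is the median of filtered per-cluster binding-curve fits.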

[1] = designed as: OFF switch for flavin mononucleotide, no ligand
[2] = ligand present: flavin mononucleotide, designed as: OFF switch for flavin mononucleotide
[3] = designed as: ON switch for flavin mononucleotide, no ligand
[4] = ligand present: flavin mononucleotide, designed as: ON switch for flavin mononucleotide

Sequence	apparent Kd [1] [nM]	apparent Kd [2] [nM]	apparent Kd [3] [nM]	apparent Kd [4] [nM]
UAUAUGUCAGGAUAUCGAUUGGAACGGAAUUCGGUUCUGGUUGAGAAGGGACAUGAGGAUCACCCAUGUUUUUC	36.2	222		
CAAACAACACAGAAGGCCACGAAGUCCAUGGGUGGAGGAUAUGUGUUAGCUCUGACAUGAGGAUCACCCAUGUCUACGUGAGCU			5.5	5.27
GCCACAAGGGCAGGAUAUGAACUUAAUGGCAGUUUAGAAGGGUCACUCGUGGGUUAAAAUCACAUGAGGAUCACCCAUGUAUAG			664	84.7
UGAUAGGACAGAGGAUAUACGGAUAGGAUCUACUAUCUUUCUCAAAUAACAUGAGGAUCACCCAUGUAGAAGGCUGUCCUAUCU	23.2	119		
GCACGAGACUAAGGAUAUGAUGUACCUAUAUGUGACAUGAGGAUCACCCAUGUGGUAAGUAUGAUUCAGAAGGUAGAGACGUGC			28.2	20.6
AUUAUGACCGAGUUAAGCUUCAAAACAUGAGGAUCACCCAUGUAGGAUAUCAGCACGAUAAGUGCUGAGAAGGACAUCUCGGUC	13.5	15.5		
GGAUGAUUAAUAGGAUAUUAUUUGUAAAUUGGUUAAGAAGGAUUAAUGAUUUAAACGACCUGUUACAUGAGGAUCACCCAUGUU			45.1	35.2
GAAUGGGUAGAAGGACAUGAGGAUCACCCAUGUAGUGUGACUAAGGAUAUUAGAGAAGAUUGACGUAAGAAGGUAGAUGUGAGG	134	117		
UGGUACUAGGGAGGAUAUGGGAAGAUACAUGAGGAUCACCCAUGUUUAAGAAUGCCGAGAGGCACCUAGAAGGCCCUAGUACCU			21.1	5.36
AUGUAUCGCCUCGAGGAUAUCCUGUCAUGCACAUGAGGAUCACCCAUGUAAGAGCGAGUUUAAUGGGAGAAGGCGAGUUCUCGGU			111	35
GUAGCUAUCGGAGGAUAUUCAUACCGGAAACGGACAUGAGGAUCACCCAUGUGCGGAAACGCUUGGGAGAAGGCCGAUAGCUAC			247	19.4
UGGUUGGGAGGAUAUCCAAUAUAUGACAUGAGGAUCACCCAUGUUUCCACUCGUACCUCCGGAGAAGGCCCUUCCA	23.1	22		
GUGUAGUGAGGAUAUCGUUGUUAGGAGGAGAAGGUAGGAGGCGAGAAGGCACAUGAGGAUCACCCAUGUAUGAG	35.1	23.7		
AUUUUGUCAGGAUAUGACUAGAUGCACGAAAGUGCAUCUACUUAGAAGGGACAUGAGGAUCACCCAUGUAUUCC	17.3	17.8		
CGUCGGUGGCAGAAGGGACAGAGAUCCUCGCUGCCGGAUCGUCUUGCACAUGAGGAUCACCCAUGUCAGGAUAUGCCCAAGCGG	5.35	5.15		
GGAUAGGACAGAGGAUAUACGUGCUAGAGAUACUAGCAAAACUUCCUCACAUGAGGAUCACCCAUGUAGAAGGCUGUCCUAUCG	16.7	564		
CGUAUAUGGGAGAAGGCAUGUCCCAAAGGGCCAUGAGGAUAUCCUAAGUGUACGCUUUGCGACAUGAGGAUCACCCAUGUAGCA			7.07	5.75
CUUCGUAUAGAGGAUAUAGGAUACUUCGGUGUCCUAGAAGGCUGUACAUGAGGAUCACCCAUGUACUUCAGAUC	12.1	14.3		
AUGUACCGGUGAGGAUAUUUUUAAUAGAGCUUUAUGAUAUACAUGAGGAUCACCCAUGUUACUUUAAAGAAGGCAUCGGAUUAA	19	14		
GCUGCUCAUGAGAAGGCGAUCAUGAAACAUGAUCGAGGAUAUCAUGUAAACAUGAGGAUCACCCAUGUAUGGGUAUUAUGCAGC			117	40.5
UAUAGGCUAGGAUAUACAACACUUGGUUCAGAUGUUUGAAGACAUGAGGAUCACCCAUGUAGAAGGAGCAUUCA	33.5	76.3		
UGGAUCAUCGGAGGAUAUCAUGUAAAUACAUGAGGAUCACCCAUGUCGAUGGAGACAUCGGAGAUUGAGAAGGCCGAUGAUCCU			437	25.7
AUAUGAUAGAUAGGAUAUACAGAUGAAUAAUAAGUAGAAGGAUCAAAUGGGAAUUAUACAUGAGGAUCACCCAUGUUUUUGAAU			45	33.6
CAUGUGAGCGAGGAUAUUUUACGGGAAACUUUCAGAGAAGGCGCUACAUGAGGAUCACCCAUGUCCGUCAGUCC	41.7	94.8		
UUAUAUAGAGUGAGGAUAUGCUGGUCCUUGGAUCAGCAGAAGGCACAUGAGGAUCACCCAUGUAAUAUAAUAUU	22.4	42		
GGAUAGGACAGAGGAUAUACGUGCUAGAGGUACUAGCAAAAUUUCCUCACAUGAGGAUCACCCAUGUAGAAGGCUGUCCUAUCG	17	461		
AAGAAAGAAACGUAGGAUAUCAAGAAUAUAACAUGAGGAUCACCCAUGUAAAUACGAAAGUAUAAUGAGAAGGAUGGAUGAUCUUC			102	83.4
CUCGUGUAAGGAUAUGCGAGCCACGGAAAUAAAACGUGGAGGUAGAAGGUACAUGAGGAUCACCCAUGUAAAAC	25.4	85.3		

Sequence	apparent Kd [1] [nM]	apparent Kd [2] [nM]	apparent Kd [3] [nM]	apparent Kd [4] [nM]
CCCACGCAUGAGAAGGGACAGGCGUGCAAUUCGACAUGAGGAUCACCCAUGUCAGGAUAUCAGUUAAGGUGGGCAGAACCGAUG	15.4	57.3		
CUGUGAUGGAUCCAGAAUUACAACAUGAGGAUCACCCAUGUGCAGGAUAUCGGGUUGAUAGGCGCCGAGAAGGGUAUAGUCACG	132	132		
ACAGGUUAAGGAUAUACAUGAGGAUCACCCAUGUCGAGUAUCUUGUCAUGCCGCCCAUGUAGAAGGUAACAUGG	13.5	17		
GCAUCGCAUGUCAGGAUAUGCUGUACCUUGGUACAGCAGAAGGGACAUGAGGAUCACCCAUGUGCCUAUGAUGC	39.7	353		
UUAUAACAGUCAGGAUAUGUAACGUACAACGGCGCAGAAGGGACAUGAGGAUCACCCAUGUUAUGGUUCUGGUACUAUGACGUU	13.2	14.9		
GCGCCAUCGUGAGAUGGCGUAACGACAUGAGGAUCACCCAUGUAGGAUAUCGAUUGCUUUGCAGUCGAGAAGGGCAAGGUAAGU	30.7	38.1		
UAUAUAAUUAAGAGCUGGCUCAAAACAUGAGGAUCACCCAUGUAGGAUAUCAGCACGAUAAGUGCUGAGAAGGACAUCCAGCUC	16.9	24.5		
GUAGCAUGCAGGCAGGAUAUUCAUAUUAAAACAUGAGGAUCACCCAUGUAGGCCAAAAGGCCUUGGGAGAAGGGCCACAUGCUAC			636	45.7
CAGAAGUCAGGAUAUGCUGCUCGUCACUUGCGUGAUGAGUAGCAGAAGGGACAUGAGGAUCACCCAUGUAAAGA	63.1	113		
CUGCGCUAGGAGAAGGGCUAGAGUGUGAUAUAUUUGCCCGCGAGCACAUGAGGAUCACCCAUGUAGCAGGAUAUCCAAGCCGAU	8.03	16.5		
CGGGCGCCGAAGGGCGAAAGCCCACAUGAGGAUCACCCAUGUAGAAGGAGGGAAGAAACCAAAACCUAGGAUAUACAGGCGCCC	7.9	10.2		
GGGUACAUCGCAGGAUAUCAUGUAAAUACAUGAGGAUCACCCAUGUCGAUGGAGACAUCGGAGAUUGAGAAGGCCGAUGUACCG			622	322
CCAUCAGCGAACGUAUCGGUUGGACAUGAGGAUCACCCAUGUAGAAGGACAGGAGUAUUACGGCUGUAGGAUAUACAUUUAGUG	21.3	18		
GAUAGGACAGAGAAGGACAUAGCUAGAGAUACUAGCAUAAGAACCUUCACAUGAGGAUCACCCAUGUAGGAUAUCUGUCCUAUC	3.74	4.85		
UUCAUGUGAGGAUAUGUGUACUGCUUUCUGUUUAGAUGUACACAGAAGGCACAUGAGGAUCACCCAUGUAGUAC	45.5	31.8		
GGUCGUCACAUUAACAUGAGGAUCACCCAUGUGAAAACACAUGAGGAUAUGCAUCCUAAUUGGAUGCAGAAGGCAUGGACGACC			24.7	6.28
ACUUAAAUACCCAAAAGUCGGGCGGAGGAUAUGGAGCUUCCACCACAUGAGGAUCACCCAUGUCUUCAGAAGGCCGCCCUUGGA				11.2
CAAUUUAUAACAGGAUAUGUAAUACAAUAGUAAAUAGAAGGGUUUUAUACAUGAGGAUCACCCAUGUCAUGUGUCAUAAUUACC	36.4	29.5		
AAAAAGUGAGGAUAUGGAAAAAAAAAAAAAAAAAAAAAAAACCAGAAGGCACAUGAGGAUCACCCAUGUAAAAA	39.6	39.4		
UAAUGAGAGCAGGAUAUCUUAUAAAUGUAUGAAAGAGAAGGGCUCACAUGAGGAUCACCCAUGUGGUCCUAGAU	34	163		
AAAACAGAUGGAGGAUAUAGUGUAUGGGCCGUAACGGGAGUAUCGCGCAGACUAGAAGGCCAUUUACAUGAGGAUCACCCAUGU			164	56.5
AAAACGUGAGGAUAUGCACCAACCAAGGUUUUUCGGGUACGACAUGAGGAUCACCCAUGUAGAAGGCACGCAAA	26.4	32		
AUAAGUGCAGGAUAUACGAAAUGCUAGCGAAAGCUAGCAUAACAUGAGGAUCACCCAUGUAGAAGGGCACAAUA	28.4	21.5		
UUUUAGCAGUCAGGAUAUGCAACGCACAACGACGCAGAAGGGACAUGAGGAUCACCCAUGUUAUGGUUCUGGUACUAUGACGUU	18.1	24.6		
AGAUUUGUACAUGAGGAUCACCCAUGUUAAUAGGUGGUUGUCAGAAGGCAUUAUUAGAGUUUUAAUGAGGAUAUGAAUUUACAA				541
AAAAAGGGAGGAUAUACAUGAGUAGAUCGUGUAAAAAAAAUACAUGAGGAUCACCCAUGUAGAAGGCCCAAAAA	231	88.2		
GUCGGAAACGACAAGUCAGCUCGUGAGGAUAUACAAUAUUAAAAGAUCACAUGAGGAUCACCCAUGUAGAAGGCACGAGCUGAU	31.7	442		
